“Also recorded” adds a separate entry of the source.
Legend:
AtDLK2 wt [1] = target: T1, AtDLK2 wt (Arabidopsis thaliana, UniProt F4J6L0); assay: Differential scanning fluorimetry, AtDLK2 wt; assay type: binding
T1 sequence (F4J6L0 1-273): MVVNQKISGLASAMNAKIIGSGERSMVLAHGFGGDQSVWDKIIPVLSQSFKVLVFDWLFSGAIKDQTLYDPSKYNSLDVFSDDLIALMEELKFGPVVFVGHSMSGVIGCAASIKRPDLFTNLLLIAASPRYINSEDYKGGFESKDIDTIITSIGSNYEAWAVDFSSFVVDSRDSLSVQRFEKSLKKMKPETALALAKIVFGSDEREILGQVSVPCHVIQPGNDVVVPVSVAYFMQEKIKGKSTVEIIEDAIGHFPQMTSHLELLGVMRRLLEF

AtD14 [2] = target: T2, AtD14 (Arabidopsis thaliana, UniProt Q9SQR3); settings: substrate rac‐GR24; ref Zhao et al., 2013; cited from earlier work
T2 sequence (Q9SQR3 1-267): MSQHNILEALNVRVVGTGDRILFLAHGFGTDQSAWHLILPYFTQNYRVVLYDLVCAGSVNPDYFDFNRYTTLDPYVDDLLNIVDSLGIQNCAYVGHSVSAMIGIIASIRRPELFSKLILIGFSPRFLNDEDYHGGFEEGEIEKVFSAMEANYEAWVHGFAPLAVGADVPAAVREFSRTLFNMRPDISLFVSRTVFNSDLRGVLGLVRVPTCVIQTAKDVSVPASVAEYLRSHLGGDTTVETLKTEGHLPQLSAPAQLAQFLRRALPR

AtDLK2 F167L = target: T3, AtDLK2 F167L (Arabidopsis thaliana, UniProt F4J6L0, F167L); assay: Differential scanning fluorimetry, AtDLK2 F167L; assay type: binding
T3 sequence (F4J6L0 1-273 F167L): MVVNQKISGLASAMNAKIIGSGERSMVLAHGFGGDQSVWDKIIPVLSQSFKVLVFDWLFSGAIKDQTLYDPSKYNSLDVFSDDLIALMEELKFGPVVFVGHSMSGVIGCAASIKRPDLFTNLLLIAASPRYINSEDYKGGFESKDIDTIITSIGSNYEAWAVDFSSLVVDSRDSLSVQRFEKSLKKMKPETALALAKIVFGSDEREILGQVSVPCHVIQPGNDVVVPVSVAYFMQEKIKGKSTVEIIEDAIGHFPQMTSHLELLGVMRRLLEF
Outline: (§1)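 Recombinant protein was expressed in E. coli BL21(DE3), GST-affinity captured, tag removed by on-column HRV3 protease, then size-exclusion purified. DSF used 10 μg protein with rac-GR24 and 3× (final) Sypro Orange in 20 mM TRIS-HCl, 30 mM NaCl, 1 mM TCEP-HCl, pH 7.7. Heating ran 25–95°C at 1°C per minute, in triplicate, and was read from the denaturation curve and its derivative.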

AtD14 [3] = target: T2, AtD14; assay: Differential scanning fluorimetry, AtD14; assay type: binding
Outline: as §1

AtDLK2 F167A [4] = target: T4, AtDLK2 F167A (Arabidopsis thaliana, UniProt F4J6L0, F167A); assay: Differential scanning fluorimetry, AtDLK2 F167A; assay type: binding
T4 sequence (F4J6L0 1-273 F167A): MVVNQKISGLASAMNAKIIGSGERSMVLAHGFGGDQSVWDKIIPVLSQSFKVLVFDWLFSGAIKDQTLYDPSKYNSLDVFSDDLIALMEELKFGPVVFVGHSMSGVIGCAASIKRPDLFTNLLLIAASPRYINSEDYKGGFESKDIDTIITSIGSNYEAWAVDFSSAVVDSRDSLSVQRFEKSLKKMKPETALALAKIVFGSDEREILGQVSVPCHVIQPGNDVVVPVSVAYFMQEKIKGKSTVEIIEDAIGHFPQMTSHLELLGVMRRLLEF
Outline: as §1

AtDLK2 wt [5] = assay: Michaelis–Menten kinetics on para‐nitrophenyl acetate, AtDLK2 wt; assay type: biochemical, Arabidopsis thaliana; settings: substrate pNP acetate
AtKAI2 [6] = target: T5, AtKAI2 (Arabidopsis thaliana, UniProt Q9SZU7); assay: Michaelis–Menten kinetics on para‐nitrophenyl acetate, AtKAI2; assay type: biochemical; settings: substrate pNP acetate
T5 sequence (Q9SZU7 1-270): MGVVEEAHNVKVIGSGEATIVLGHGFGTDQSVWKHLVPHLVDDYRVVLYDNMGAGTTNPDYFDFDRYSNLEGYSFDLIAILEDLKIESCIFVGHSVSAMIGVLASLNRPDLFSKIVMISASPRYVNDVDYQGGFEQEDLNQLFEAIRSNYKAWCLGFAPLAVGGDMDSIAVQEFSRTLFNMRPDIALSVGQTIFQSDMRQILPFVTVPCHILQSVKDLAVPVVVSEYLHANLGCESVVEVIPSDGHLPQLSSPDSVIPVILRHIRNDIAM

AtDLK2 F167A [7] = target: T4, AtDLK2 F167A; assay: Michaelis–Menten kinetics on para‐nitrophenyl acetate, AtDLK2 F167A; assay type: biochemical; settings: substrate pNP acetate
AtDLK2 [8] = target: T6, AtDLK2 (Arabidopsis thaliana, UniProt F4J6L0); settings: at high concentrations; ref Végh et al., 2017; cited from earlier work
T6 sequence (F4J6L0 1-273): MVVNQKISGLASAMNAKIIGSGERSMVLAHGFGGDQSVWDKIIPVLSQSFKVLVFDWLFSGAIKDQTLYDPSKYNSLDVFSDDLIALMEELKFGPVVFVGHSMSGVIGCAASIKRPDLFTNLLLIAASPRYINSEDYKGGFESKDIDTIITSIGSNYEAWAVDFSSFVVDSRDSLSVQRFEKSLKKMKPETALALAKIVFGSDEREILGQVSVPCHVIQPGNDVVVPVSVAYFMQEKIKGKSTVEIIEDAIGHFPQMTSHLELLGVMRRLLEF

AtDLK2 [9] = target: T6, AtDLK2; settings: ref Végh et al., 2017; cited from earlier work
AtKAI2 [10] = target: T5, AtKAI2; assay: Inhibition of AtKAI2 enzymatic activity on pNP acetate; assay type: biochemical; settings: for inhibition of the enzymatic activity of AtKAI2 (in words): pNP acetate as substrate
AtD14 [11] = target: T2, AtD14; assay: Inhibition of AtD14 enzymatic activity on pNP acetate; assay type: biochemical; settings: for inhibition of the enzymatic activity of AtD14 (in words): pNP acetate as substrate
[12] = substrate: CC(=O)Oc1ccc([N+](=O)[O-])cc1; assay: Michaelis–Menten kinetics on para‐nitrophenyl acetate, AtKAI2; assay type: biochemical, Arabidopsis thaliana; settings: other: AtKAI2, substrate pNP acetate; pH 7.0
[13] = substrate: CC(=O)Oc1ccc([N+](=O)[O-])cc1; assay: Michaelis–Menten kinetics on para‐nitrophenyl acetate, AtDLK2 wt; assay type: biochemical, Arabidopsis thaliana; settings: other: AtDLK2 wt, substrate pNP acetate; pH 7.0
[14] = substrate: CC(=O)Oc1ccc([N+](=O)[O-])cc1; assay: Michaelis–Menten kinetics on para‐nitrophenyl acetate, AtDLK2 F167L; assay type: biochemical, Arabidopsis thaliana; settings: other: AtDLK2 F167L, substrate pNP acetate; pH 7.0
[15] = substrate: CC(=O)Oc1ccc([N+](=O)[O-])cc1; assay: Michaelis–Menten kinetics on para‐nitrophenyl acetate, AtDLK2 F167A; assay type: biochemical, Arabidopsis thaliana; settings: other: AtDLK2 F167A, substrate pNP acetate; pH 7.0
[16] = substrate: CC(=O)Oc1ccc([N+](=O)[O-])cc1; assay: Michaelis–Menten kinetics on para‐nitrophenyl acetate, AtD14; assay type: biochemical, Arabidopsis thaliana; settings: other: AtD14, substrate pNP acetate; pH 7.0
[17] = 100 μM concentration of 1, pNP acetate as substrate

## CC1=C[C@H](O/C=C2/C(=O)O[C@@H]3c4ccccc4C[C@H]23)OC1=O (racemic) [rac‐GR24]
AtDLK2 wt [1]
  rac‐GR24‐induced destabilization in DSF: no or marginal
AtD14 [2]
  turnover rate of AtD14: 1 molecule/3 min
AtDLK2 F167L
  rac‐GR24‐induced destabilization in DSF: no or marginal
AtD14 [3]
  rac‐GR24‐induced destabilization in DSF: clearly destabilize
AtDLK2 F167A [4]
  rac‐GR24‐induced destabilization in DSF: no or marginal

## CC(=O)Oc1ccc([N+](=O)[O-])cc1 [pNP acetate, para‐nitrophenyl acetate]
AtDLK2 wt [5]
  catalytic efficiency of AtDLK2 relative to AtD14: 625 times higher
  catalytic efficiency of AtDLK2 relative to AtKAI2: 6.7 times higher
AtKAI2 [6]
  catalytic efficiency of AtKAI2 relative to AtD14: 94 times higher
AtDLK2 F167A [7]
  turnover number (kcat): 67 molecules per second

## (−)‐5‐deoxystrigol
AtDLK2 [8]
  reaction of AtDLK2 in DSF experiments (in words): able to react
AtDLK2 [9]
  hydrolytic activity of AtDLK2 (in words): moderate hydrolytic activity; also recorded: poor but detectable hydrolytic activity

## CC1(c2ccccc2)CC(C)(C)N2C(=O)C(=O)c3cccc1c32 (stereo not shown) [Compound 1, 4,4,6‐Trimethyl‐6‐phenyl‐5,6‐dihydro‐4H‐pyrrolo[3,2,1‐ij]quinoline‐1,2‐dione]
AtKAI2 [10]; [17]
  retained activity of AtKAI2: 95%
AtKAI2 [10]; 1 at concentrations of 50 μM or higher
  decrease of AtKAI2's activity: marginal decrease
AtKAI2 [10]
  inhibition of the enzymatic activity of AtKAI2 (in words): only marginally inhibits
AtKAI2 [10]; listed as compound 1
  inhibition of the enzymatic activity of AtKAI2 (in words): only marginally decreasing
AtD14 [11]; [17]
  retained activity of AtD14: 84%
AtD14 [11]; 1 at concentrations of 12.5 μM or higher
  decrease of AtD14's enzymatic activity: slight decrease
AtD14 [11]
  inhibition of the enzymatic activity of AtD14 (in words): only marginally inhibits
AtD14 [11]; listed as compound 1
  inhibition of the enzymatic activity of AtD14 (in words): only marginally decreasing

B1: AtKAI2 (Arabidopsis thaliana) (protein)
chain: MGVVEEAHNVKVIGSGEATIVLGHGFGTDQSVWKHLVPHLVDDYRVVLYDNMGAGTTNPDYFDFDRYSNLEGYSFDLIAILEDLKIESCIFVGHSVSAMIGVLASLNRPDLFSKIVMISASPRYVNDVDYQGGFEQEDLNQLFEAIRSNYKAWCLGFAPLAVGGDMDSIAVQEFSRTLFNMRPDIALSVGQTIFQSDMRQILPFVTVPCHILQSVKDLAVPVVVSEYLHANLGCESVVEVIPSDGHLPQLSSPDSVIPVILRHIRNDIAM
[12]
  Km: 1.56 ± 0.06 × 10^−3 M
  kcat: 23.6 ± 0.6 s⁻¹
  kcat/Km: 15100 ± 600 M⁻¹ s⁻¹

B2: AtDLK2 wt (Arabidopsis thaliana) (protein)
chain: MVVNQKISGLASAMNAKIIGSGERSMVLAHGFGGDQSVWDKIIPVLSQSFKVLVFDWLFSGAIKDQTLYDPSKYNSLDVFSDDLIALMEELKFGPVVFVGHSMSGVIGCAASIKRPDLFTNLLLIAASPRYINSEDYKGGFESKDIDTIITSIGSNYEAWAVDFSSFVVDSRDSLSVQRFEKSLKKMKPETALALAKIVFGSDEREILGQVSVPCHVIQPGNDVVVPVSVAYFMQEKIKGKSTVEIIEDAIGHFPQMTSHLELLGVMRRLLEF
[13]
  Km: 2.58 ± 0.10 × 10^−4 M
  kcat: 26.6 ± 0.7 s⁻¹
  kcat/Km: 103000 ± 4000 M⁻¹ s⁻¹

B3: AtDLK2 F167L (Arabidopsis thaliana; F167L) (protein)
chain: MVVNQKISGLASAMNAKIIGSGERSMVLAHGFGGDQSVWDKIIPVLSQSFKVLVFDWLFSGAIKDQTLYDPSKYNSLDVFSDDLIALMEELKFGPVVFVGHSMSGVIGCAASIKRPDLFTNLLLIAASPRYINSEDYKGGFESKDIDTIITSIGSNYEAWAVDFSSLVVDSRDSLSVQRFEKSLKKMKPETALALAKIVFGSDEREILGQVSVPCHVIQPGNDVVVPVSVAYFMQEKIKGKSTVEIIEDAIGHFPQMTSHLELLGVMRRLLEF
[14]
  Km: 2.53 ± 0.16 × 10^−4 M
  kcat: 69.8 ± 1.5 s⁻¹
  kcat/Km: 276000 ± 17000 M⁻¹ s⁻¹

B4: AtDLK2 F167A (Arabidopsis thaliana; F167A) (protein)
chain: MVVNQKISGLASAMNAKIIGSGERSMVLAHGFGGDQSVWDKIIPVLSQSFKVLVFDWLFSGAIKDQTLYDPSKYNSLDVFSDDLIALMEELKFGPVVFVGHSMSGVIGCAASIKRPDLFTNLLLIAASPRYINSEDYKGGFESKDIDTIITSIGSNYEAWAVDFSSAVVDSRDSLSVQRFEKSLKKMKPETALALAKIVFGSDEREILGQVSVPCHVIQPGNDVVVPVSVAYFMQEKIKGKSTVEIIEDAIGHFPQMTSHLELLGVMRRLLEF
[15]
  Km: 2.78 ± 0.08 × 10^−4 M
  kcat: 66.9 ± 0.6 s⁻¹
  kcat/Km: 241000 ± 7000 M⁻¹ s⁻¹

B5: AtD14 (Arabidopsis thaliana) (protein)
chain: MSQHNILEALNVRVVGTGDRILFLAHGFGTDQSAWHLILPYFTQNYRVVLYDLVCAGSVNPDYFDFNRYTTLDPYVDDLLNIVDSLGIQNCAYVGHSVSAMIGIIASIRRPELFSKLILIGFSPRFLNDEDYHGGFEEGEIEKVFSAMEANYEAWVHGFAPLAVGADVPAAVREFSRTLFNMRPDISLFVSRTVFNSDLRGVLGLVRVPTCVIQTAKDVSVPASVAEYLRSHLGGDTTVETLKTEGHLPQLSAPAQLAQFLRRALPR
[16]
  Km: 2.00 ± 0.16 × 10^−2 M
  kcat: 3.2 ± 0.06 s⁻¹
  kcat/Km: 160 ± 12 M⁻¹ s⁻¹

Reference: PMC9470386 (Plant Direct, 2022)
